Laboratory results: ChEMBL document CHEMBL4400523, “Synthesis of novel pyrido[1,2-c]pyrimidine derivatives with rigidized tryptamine moiety as potential SSRI and 5-HT1A receptor ligands” (Eur J Med Chem, 2019)

Legend:
Mus musculus [1] = assay: Induction of hypothermia in CD-1 mouse assessed as change in body temperature at 5 mg/kg, ip measured after 30 mins by thermometric method; type: functional, organism-based
In short: (§1)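 Male CD-1 mice (23–40 g), 6–8 per dose, given compound ip in 10% aqueous DMSO (10 mL/kg). Rectal temperature was read by thermometer 30, 60, 90 and 120 min after dosing. Results are expressed as change from basal temperature at experiment start. Analysis by Dunnett's test.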

Mus musculus [2] = assay: Induction of hypothermia in CD-1 mouse assessed as change in body temperature at 5 mg/kg, ip measured after 90 mins by thermometric method; type: functional, organism-based; in short: as §1
Mus musculus [3] = assay: Induction of hypothermia in CD-1 mouse assessed as change in body temperature at 15 mg/kg, ip measured after 90 mins by thermometric method (reference value: -0.1 to 0.1 deg C); type: functional, organism-based; in short: as §1
Mus musculus [4] = assay: Induction of hypothermia in CD-1 mouse assessed as change in body temperature at 20 mg/kg, ip measured after 60 mins by thermometric method; type: functional, organism-based; in short: as §1
Mus musculus [5] = assay: Induction of hypothermia in CD-1 mouse assessed as change in body temperature at 15 mg/kg, ip measured after 60 mins by thermometric method (reference value: 0.1 deg C); type: functional, organism-based; in short: as §1
D(2) dopamine receptor = D(2) dopamine receptor (Homo sapiens, UniProt P14416); assay: Displacement of [3H]-raclopride from recombinant human D2 receptor expressed in HEK293 cells measured after 1 hr by microbeta scintillation counting analysis; type: cell-based
Sequence of D(2) dopamine receptor (P14416 whole entry): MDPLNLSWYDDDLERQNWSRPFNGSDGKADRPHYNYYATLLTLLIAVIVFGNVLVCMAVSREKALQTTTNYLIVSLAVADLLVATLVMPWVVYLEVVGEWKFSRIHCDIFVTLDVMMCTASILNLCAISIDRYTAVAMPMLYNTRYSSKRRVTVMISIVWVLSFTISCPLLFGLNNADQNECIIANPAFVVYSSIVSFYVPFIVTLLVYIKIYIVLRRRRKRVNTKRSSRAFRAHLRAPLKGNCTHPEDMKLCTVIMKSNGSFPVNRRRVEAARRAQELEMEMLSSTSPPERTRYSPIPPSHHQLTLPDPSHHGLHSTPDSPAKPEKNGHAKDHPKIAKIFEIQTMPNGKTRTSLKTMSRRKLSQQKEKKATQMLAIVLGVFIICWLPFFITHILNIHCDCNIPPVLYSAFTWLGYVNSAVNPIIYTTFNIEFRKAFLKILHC

Mus musculus [6] = assay: Induction of hypothermia in CD-1 mouse assessed as change in body temperature at 17.5 mg/kg, ip measured after 30 mins by thermometric method (Rvb <= 0.4 deg C); type: functional, organism-based; in short: as §1
[7] = target: 5-hydroxytryptamine receptor 7 (Homo sapiens, UniProt P34969); assay: Displacement of [3H]-5-CT from recombinant human 5HT7 receptor expressed in HEK293 cells measured after 1 hr by microbeta scintillation counting analysis; type: cell-based
Sequence of 5-hydroxytryptamine receptor 7 (P34969 whole entry): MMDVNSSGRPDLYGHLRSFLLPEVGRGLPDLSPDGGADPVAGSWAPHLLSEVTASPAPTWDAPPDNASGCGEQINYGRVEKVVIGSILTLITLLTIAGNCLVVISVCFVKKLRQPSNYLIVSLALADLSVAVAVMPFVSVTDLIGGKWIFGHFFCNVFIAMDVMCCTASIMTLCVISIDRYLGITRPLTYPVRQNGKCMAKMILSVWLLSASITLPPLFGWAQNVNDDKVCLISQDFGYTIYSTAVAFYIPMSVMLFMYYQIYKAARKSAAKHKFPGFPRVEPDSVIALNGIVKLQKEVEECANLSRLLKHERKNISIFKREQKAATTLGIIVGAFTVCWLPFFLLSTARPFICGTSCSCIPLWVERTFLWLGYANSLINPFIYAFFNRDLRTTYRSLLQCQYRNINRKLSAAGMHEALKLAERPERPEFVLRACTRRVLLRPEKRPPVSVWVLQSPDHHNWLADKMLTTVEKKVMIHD

[8] = target: 5-hydroxytryptamine receptor 6 (Homo sapiens, UniProt P50406); assay: Displacement of [3H]-LSD from recombinant human 5HT6 receptor expressed in HEK293 cells measured after 1 hr by microbeta scintillation counting analysis; type: cell-based
Sequence of 5-hydroxytryptamine receptor 6 (P50406 whole entry): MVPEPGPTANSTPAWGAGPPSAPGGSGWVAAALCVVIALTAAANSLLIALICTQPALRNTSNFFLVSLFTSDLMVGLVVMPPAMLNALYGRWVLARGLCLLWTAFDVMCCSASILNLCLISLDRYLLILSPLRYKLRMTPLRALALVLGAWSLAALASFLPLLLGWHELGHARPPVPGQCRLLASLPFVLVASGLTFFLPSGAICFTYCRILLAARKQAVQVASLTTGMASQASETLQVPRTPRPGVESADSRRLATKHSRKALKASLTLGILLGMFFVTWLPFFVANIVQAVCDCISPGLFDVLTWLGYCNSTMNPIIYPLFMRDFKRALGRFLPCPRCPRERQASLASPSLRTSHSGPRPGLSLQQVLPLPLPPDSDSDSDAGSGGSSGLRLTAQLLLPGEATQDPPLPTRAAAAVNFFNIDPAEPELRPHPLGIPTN

Mus musculus [9] = assay: Induction of hypothermia in CD-1 mouse assessed as change in body temperature at 15 mg/kg, ip measured after 30 mins by thermometric method (Rvb <= 0.4 deg C); type: functional, organism-based; in short: as §1
Mus musculus [10] = assay: Induction of hypothermia in CD-1 mouse assessed as change in body temperature at 20 mg/kg, ip measured after 30 mins by thermometric method; type: functional, organism-based; in short: as §1
Mus musculus [11] = assay: Induction of hypothermia in CD-1 mouse assessed as change in body temperature at 5 mg/kg, ip measured after 120 mins by thermometric method; type: functional, organism-based; in short: as §1
Mus musculus [12] = assay: Induction of hypothermia in CD-1 mouse assessed as change in body temperature at 17.5 mg/kg, ip measured after 90 mins by thermometric method (reference value: -0.1 to 0.1 deg C); type: functional, organism-based; in short: as §1
Mus musculus [13] = assay: Induction of hypothermia in CD-1 mouse assessed as change in body temperature at 20 mg/kg, ip measured after 90 mins by thermometric method; type: functional, organism-based; in short: as §1
Mus musculus [14] = assay: Induction of hypothermia in CD-1 mouse assessed as change in body temperature at 5 mg/kg, ip measured after 60 mins by thermometric method; type: functional, organism-based; in short: as §1
[15] = target: 5-hydroxytryptamine receptor 2A (Homo sapiens, UniProt P28223); assay: Displacement of [3H]-ketanserin from recombinant human 5HT2A receptor expressed in HEK293 cells measured after 1.5 hrs by microbeta scintillation counting analysis; type: cell-based
Sequence of 5-hydroxytryptamine receptor 2A (P28223 whole entry): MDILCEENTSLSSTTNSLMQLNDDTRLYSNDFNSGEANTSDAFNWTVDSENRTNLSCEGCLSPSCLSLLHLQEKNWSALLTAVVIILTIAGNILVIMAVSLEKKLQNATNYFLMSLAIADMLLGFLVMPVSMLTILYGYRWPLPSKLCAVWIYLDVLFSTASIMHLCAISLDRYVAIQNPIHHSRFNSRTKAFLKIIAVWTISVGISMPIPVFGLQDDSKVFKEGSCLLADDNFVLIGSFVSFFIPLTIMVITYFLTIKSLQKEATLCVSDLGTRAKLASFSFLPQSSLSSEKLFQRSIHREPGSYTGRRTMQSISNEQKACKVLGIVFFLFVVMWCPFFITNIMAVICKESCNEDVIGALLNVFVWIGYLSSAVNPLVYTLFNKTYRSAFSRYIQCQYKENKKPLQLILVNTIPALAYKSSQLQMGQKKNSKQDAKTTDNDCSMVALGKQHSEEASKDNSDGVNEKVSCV

Mus musculus [16] = assay: Induction of hypothermia in CD-1 mouse assessed as change in body temperature at 20 mg/kg, ip measured after 120 mins by thermometric method; type: functional, organism-based; in short: as §1
Mus musculus [17] = assay: Induction of hypothermia in CD-1 mouse assessed as change in body temperature at 17.5 mg/kg, ip measured after 120 mins by thermometric method (reference value: -0.1 to 0.1 deg C); type: functional, organism-based; in short: as §1
[18] = target: Sodium-dependent serotonin transporter (Rattus norvegicus, UniProt P31652); assay: Displacement of [3H]-citalopram from SERT in rat cortex tissue measured after 60 mins by microbeta scintillation counting analysis
Sequence of Sodium-dependent serotonin transporter (P31652 whole entry): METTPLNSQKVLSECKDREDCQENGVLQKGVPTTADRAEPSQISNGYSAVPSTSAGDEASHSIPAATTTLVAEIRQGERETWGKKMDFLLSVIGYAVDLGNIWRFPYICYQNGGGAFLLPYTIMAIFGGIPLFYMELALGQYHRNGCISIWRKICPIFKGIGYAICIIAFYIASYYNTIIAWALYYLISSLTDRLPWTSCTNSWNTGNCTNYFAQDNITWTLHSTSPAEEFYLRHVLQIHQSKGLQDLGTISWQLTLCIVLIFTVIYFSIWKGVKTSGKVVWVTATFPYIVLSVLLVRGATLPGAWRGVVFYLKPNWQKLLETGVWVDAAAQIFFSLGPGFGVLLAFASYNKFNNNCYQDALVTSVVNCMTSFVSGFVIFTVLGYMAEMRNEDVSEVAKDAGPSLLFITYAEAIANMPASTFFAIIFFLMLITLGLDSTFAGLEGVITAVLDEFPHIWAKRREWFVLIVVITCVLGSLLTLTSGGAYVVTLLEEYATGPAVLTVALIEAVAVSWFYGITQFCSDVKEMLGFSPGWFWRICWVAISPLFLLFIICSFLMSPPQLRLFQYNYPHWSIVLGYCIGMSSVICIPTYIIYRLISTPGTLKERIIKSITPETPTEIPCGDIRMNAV
In short: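 Rat cortex tissue suspension with 1.0 nM [3H]-citalopram in 50 mM Tris pH 7.7, 150 mM NaCl, 5 mM KCl. Incubated 60 min at 24 °C, in duplicate. GF/B filtration, scintillation counting. One-site fit, Ki via Cheng–Prusoff with in-house Kd.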

Mus musculus [19] = assay: Induction of hypothermia in CD-1 mouse assessed as change in body temperature at 15 mg/kg, ip measured after 120 mins by thermometric method (reference value: -0.1 to 0.1 deg C); type: functional, organism-based; in short: as §1
[20] = Half life in human liver microsomes at 1 uM by LC-MS analysis; type: ADME, Microsome
In short: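 Compound at 1 μM incubated at 37 °C with 1 mg/mL pooled human liver microsomes and 100 μM NADPH in 0.1 M potassium phosphate pH 7.4, after 5-min preincubation. Samples taken at 0, 5, 10, 15, 30 min and quenched in ice-cold acetonitrile with buspirone internal standard. No-NADPH controls were run. Parent measured by LC-ESI(+)-MS of [M+H+]; half-life reported.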

Mus musculus [21] = assay: Induction of hypothermia in CD-1 mouse assessed as change in body temperature at 17.5 mg/kg, ip measured after 60 mins by thermometric method (reference value: 0.1 deg C); type: functional, organism-based; in short: as §1
[22] = target: T1, 5-hydroxytryptamine receptor 1A (Homo sapiens, UniProt P08908); assay: Displacement of [3H]-8-OH-DPAT from recombinant human 5HT1A receptor expressed in CHO cell membranes measured after 60 mins by microbeta scintillation counting analysis
T1 sequence (P08908 whole entry): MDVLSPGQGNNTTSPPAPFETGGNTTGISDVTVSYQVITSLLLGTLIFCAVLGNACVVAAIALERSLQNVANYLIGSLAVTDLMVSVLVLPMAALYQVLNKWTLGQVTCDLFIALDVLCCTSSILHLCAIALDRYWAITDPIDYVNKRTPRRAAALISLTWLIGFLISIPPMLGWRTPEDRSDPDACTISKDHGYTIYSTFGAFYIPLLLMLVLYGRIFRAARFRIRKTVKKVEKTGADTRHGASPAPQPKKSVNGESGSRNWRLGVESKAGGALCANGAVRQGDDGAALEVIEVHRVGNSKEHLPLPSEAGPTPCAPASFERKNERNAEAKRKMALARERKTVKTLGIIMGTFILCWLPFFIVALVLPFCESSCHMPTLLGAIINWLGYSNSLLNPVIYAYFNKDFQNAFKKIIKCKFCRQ

- Ki (D(2) dopamine receptor): 11.2 µM
- Ki [7]: 0.958 µM
- Ki [8]: 0.69 µM
- Ki [15]: 0.314 µM
- Ki [18]: 0.086 µM
- half-life at 1 µM [20]: 3.31 min
- Ki [22]: 0.062 µM
SMILES: COc1ccc(-c2c(=O)n(CCCCN3CCCC(c4c[nH]c5ccc(OC)cc45)C3)c(=O)n3ccccc23)cc1 (stereo not drawn)
- deltaT (Mus musculus [1]): -0.2 °C
- deltaT (Mus musculus [2]): 0.2 °C
- deltaT (Mus musculus [3]): 0.3 °C
- deltaT (Mus musculus [4]): -1 °C
- deltaT (Mus musculus [5]): 0.2 °C
- deltaT (Mus musculus [6]): -0.6 °C
- deltaT (Mus musculus [9]): -0.5 °C
- deltaT (Mus musculus [10]): -2.4 °C
- deltaT (Mus musculus [11]): -0.2 °C
- deltaT (Mus musculus [12]): -0.1 °C
- deltaT (Mus musculus [13]): 0.1 °C
- deltaT (Mus musculus [14]): 0.2 °C
- deltaT (Mus musculus [16]): 0 °C
- deltaT (Mus musculus [17]): 0.1 °C
- deltaT (Mus musculus [19]): 0.2 °C
- deltaT (Mus musculus [21]): -0.2 °C
